Reference: ChEMBL document CHEMBL2021893, “Synthesis, structure-activity relationship and in vitro anti-mycobacterial evaluation of 13-n-octylberberine derivatives” (2012)
In brackets after ≈: the same amount, converted by molar mass. Activity calls are given as the source filed them. The calls are words filed in the database; no cut-off is given here.

Tested on: Mycobacterium tuberculosis
Assay: Antimycobacterial activity against drug-susceptible Mycobacterium tuberculosis H37Rv measured 24 hrs post dose by microplate alamar blue assay
Assay type: functional
Method in brief: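 Two-fold serial drug dilutions in 7H9 medium in 48-well plates, with H37Rv suspension added to give 4 × 10^-4 mg/mL bacteria per well. Plates were incubated at 37 °C, and alamar blue was added at an optimal time. The read was visual at 24 h after reagent addition. MIC was taken as the lowest concentration preventing the colour change.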

Structure (SMILES) | MIC
CCCCCc1c2[n+](cc3c(OC)c(OC)ccc13)CCc1cc3c(cc1-2)OCO3 | inactive
CCCCCCCCc1c2[n+](cc3c(OC)c(OC)ccc13)CCc1cc(O)c(O)cc1-2.[Cl-] | 16 mg/L
CCCCCCCCc1c2[n+](cc3c(OC(=O)c4ccc(C)cc4)c(OC)ccc13)CCc1cc3c(cc1-2)OCO3.[Cl-] | 4 mg/L
CCCCCCCCc1c2[n+](cc3c(OCC)c(OC)ccc13)CCc1cc(OCC)c(OCC)cc1-2.[Cl-] | 0.125 mg/L
CCCCCCCCc1c2[n+](cc3c(OCC)c(OC)ccc13)CCc1cc3c(cc1-2)OCO3.[Cl-] | 4 mg/L
CCCCCCCCc1c2[n+](cc3c(OC)c(OC)ccc13)CCc1cc(OCCCC)c(OCCCC)cc1-2.[Cl-] | 2 mg/L
COc1ccc2cc3[n+](cc2c1OC)CCc1cc2c(cc1-3)OCO2 | inactive
CCCCCCCCc1c2[n+](cc3c(OC)c(OC)ccc13)CCc1cc3c(cc1-2)OCO3.[Cl-] | 2 mg/L
CCCCCCCCc1c2[n+](cc3c(OC)c(OC)ccc13)CCc1cc3c(cc1-2)OCCO3.[Cl-] | 2 mg/L
CCCCCCCCc1c2[n+](cc3c(OC)c(OC)ccc13)CCc1cc(OCc3ccccc3)c(OCc3ccccc3)cc1-2.[Cl-] | 8 mg/L
CCCCCCCCc1c2[n+](cc3c(OC)c(OC)ccc13)CCc1cc(OCc3ccccc3)c(O)cc1-2.[Cl-] | 2 mg/L
CCCCCCCCc1c2[n+](cc3c(OCc4ccccc4)c(OC)ccc13)CCc1cc(OCc3ccccc3)c(O)cc1-2.[Cl-] | 0.5 mg/L
CCCCCCCCc1c2[n+](cc3c(OCCC)c(OC)ccc13)CCc1cc3c(cc1-2)OCO3.[Cl-] | 2 mg/L
CCCCCCCCc1c2[n+](cc3c(OS(=O)(=O)c4ccc(C(F)(F)F)cc4)c(OC)ccc13)CCc1cc3c(cc1-2)OCO3.[Cl-] | 16 mg/L
CCCCCCCCc1c2[n+](cc3c(OCCCC)c(OC)ccc13)CCc1cc3c(cc1-2)OCO3.[Cl-] | 8 mg/L
CCCCCCCCc1c2[n+](cc3c(OCC)c(OC)ccc13)CCc1cc(OCC)c(O)cc1-2.[Cl-] | 4 mg/L
CCCCCCCCc1c2[n+](cc3c(OC)c(OC)ccc13)CCc1cc(OCC)c(O)cc1-2.[Cl-] | 2 mg/L
CCCCCCCCc1c2[n+](cc3c(OC)c(OC)ccc13)CCc1cc(OCCCC)c(O)cc1-2.[Cl-] | 8 mg/L
CCCCCCCCc1c2[n+](cc3c(OC(=O)c4ccc(OC)cc4)c(OC)ccc13)CCc1cc3c(cc1-2)OCO3.[Cl-] | 4 mg/L
CCCCCCCCc1c2[n+](cc3c(OCc4ccccc4)c(OC)ccc13)CCc1cc(OCc3ccccc3)c(OCc3ccccc3)cc1-2.[Cl-] | 8 mg/L

Structure (SMILES) | MIC
COc1ccc2c(C)c3[n+](cc2c1OC)CCc1cc2c(cc1-3)OCO2 | inactive
CCCCc1c2[n+](cc3c(OC)c(OC)ccc13)CCc1cc3c(cc1-2)OCO3 | inactive
CCCCCCCCc1c2[n+](cc3c(OCCC)c(OC)ccc13)CCc1cc(OCCC)c(O)cc1-2.[Cl-] | 4 mg/L
CCCCCCCCc1c2[n+](cc3c(OC)c(OC)ccc13)CCc1cc(OC)c(O)cc1-2.[Cl-] | 2 mg/L
NNC(=O)c1ccncc1 [ISONIAZID] | 0.0625 mg/L (≈ 0.456 µM)
CCCCCCCCc1c2[n+](cc3c(OC)c(OC)ccc13)CCc1cc(OC)c(OC)cc1-2.[Cl-] | 2 mg/L
CCCCCCCCc1c2[n+](cc3c(OC)c(OC)ccc13)CCc1cc(OCC)c(OCC)cc1-2.[Cl-] | 0.5 mg/L
CCCCCCCCc1c2[n+](cc3c(O)c(OC)ccc13)CCc1cc3c(cc1-2)OCO3.[Cl-] | 4 mg/L
CCCCCCCCc1c2[n+](cc3c(OCCCC)c(OC)ccc13)CCc1cc(OCCCC)c(O)cc1-2.[Cl-] | 8 mg/L
CCCCCCCc1c2[n+](cc3c(OC)c(OC)ccc13)CCc1cc3c(cc1-2)OCO3 | inactive
CCCCCCCCc1c2[n+](cc3c(OC)c(OC)ccc13)CCc1cc(OCCC)c(O)cc1-2.[Cl-] | 4 mg/L
CCCCCCCCc1c2[n+](cc3c(O)c(OC)ccc13)CCc1cc(O)c(O)cc1-2.[Cl-] | 32 mg/L
CCCCCCCCc1c2[n+](cc3c(OC)c(OC)ccc13)CCc1cc(OCCC)c(OCCC)cc1-2.[Cl-] | 2 mg/L
CCCCCCCCc1c2[n+](cc3c(OS(=O)(=O)c4ccc(C#N)cc4)c(OC)ccc13)CCc1cc3c(cc1-2)OCO3.[Cl-] | 8 mg/L
CCCc1c2[n+](cc3c(OC)c(OC)ccc13)CCc1cc3c(cc1-2)OCO3 | inactive
CCCCCCc1c2[n+](cc3c(OC)c(OC)ccc13)CCc1cc3c(cc1-2)OCO3 | inactive
CCc1c2[n+](cc3c(OC)c(OC)ccc13)CCc1cc3c(cc1-2)OCO3 | inactive
CCCCCCCCc1c2[n+](cc3c(OCc4ccccc4)c(OC)ccc13)CCc1cc3c(cc1-2)OCO3.[Cl-] | 4 mg/L
CO[C@H]1/C=C/O[C@@]2(C)Oc3c(C)c(O)c4c(O)c(c(/C=N/N5CCN(C)CC5)c(O)c4c3C2=O)NC(=O)/C(C)=C\C=C\[C@H](C)[C@H](O)[C@@H](C)[C@@H](O)[C@@H](C)[C@H](OC(C)=O)[C@@H]1C [RIFAMPIN] | 0.0625 mg/L (≈ 0.0759 µM)
